Source: ChEMBL document CHEMBL4354879, “Bioisosteric Discovery of NPA101.3, a Second-Generation RET/VEGFR2 Inhibitor Optimized for Single-Agent Polypharmacology” (J Med Chem, 2020)
pIC50: −log10 of the molar value. Activity calls are given as the source filed them. No cut-off for these calls is given here.

Columns and labels:
[1] = molecular target: MAP kinase-interacting serine/threonine-protein kinase 2 (Homo sapiens) (UniProt Q9HBH9); assay: Binding affinity to wild-type human partial length MKNK2 (G63 to S388 residues) expressed in mammalian expression system at 100 nM by Kinomescan method relative to control
[2] = test system: GTPase HRas (Homo sapiens), P01112 [G12V]; assay: Inhibition of HRAS G12V mutant (unknown origin) expressed in mouse NIH/3T3 cells assessed as reduction in cell proliferation up to 100 nM supplemented with fresh medium containing compound for every 2 to 3 days measured at 2 days interval during compound dosing; assay type: cell-based
Procedure, shortened: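 NIH3T3 transformants seeded 10000/well in 2% calf serum; next day drug or vehicle added, medium changed every 2–3 days; cells counted every 2 days; IC50 from curve fit of last-day counts.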

[3] = test system: Proto-oncogene tyrosine-protein kinase receptor Ret (Homo sapiens), P07949 [C634R]; assay: Inhibition of RET isoform 9 C634R mutant (unknown origin) expressed in rat Rat1 assessed as reduction in RET phosphorylation at Y905 residue at 0.3 nM measured after 2 hrs by Western blot analysis; assay type: cell-based
Procedure, shortened: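 RAT1 fibroblasts expressing RET-9 C634R, serum-starved, treated 2 h with 0.1–10.0 nM; 50 μg lysate blotted for RET pY905 and pY1062, normalized to total RET; ECL detection.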

[4] = test system: Proto-oncogene tyrosine-protein kinase receptor Ret (Homo sapiens), P07949 [M918T]; assay: Inhibition of RET isoform 9 M918T mutant (unknown origin) expressed in rat Rat1 assessed as reduction in RET phosphorylation at Y1062 residue at 1 to 100 nM measured after 2 hrs by Western blot analysis; assay type: cell-based
Procedure, shortened: (§1)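 Serum-starved RAT1 (RET point mutants) or NIH3T3 (RET rearrangements) cells expressing short RET-9 isoform, treated 2 h; 50 μg total lysate immunoblotted with anti-phospho-Y1062 and anti-phospho-Y905 RET antibodies, normalized to total RET; ECL detection. Compound from 50 mM DMSO stock diluted in growth medium.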

Mus musculus [5] = assay: In vivo inhibition of RET isoform 9 C634R mutant transfected in mouse NIH/3T3 cells implanted BALB/c nu/nu mouse assessed as reduction in RET phosphorylation at Y1062 residue in tumor at 1 mg/kg, po administered once daily via gavage for 3 days measured 3 hrs post-last dose by Western blot analysis; assay type: functional, organism-based
Mus musculus [6] = assay: In vivo inhibition of RET isoform 9 C634Y mutant transfected in mouse NIH/3T3 cells implanted BALB/c nu/nu mouse assessed as reduction in MAPK phosphorylation at 3 mg/kg, po administered once daily via gavage for 2 days measured 3 hrs post-last dose by Western blot analysis
[7] = molecular target: Coiled-coil domain-containing protein 6/Tyrosine-protein kinase receptor RET (Homo sapiens) (UniProt P07949+Q16204); assay: Inhibition of CCDC6/RET in human LC2/ad cells assessed as reduction in SHC phosphorylation at 0.3 to 30 nM measured after 2 hrs by Western blot analysis; assay type: cell-based
[8] = Toxicity in BALB/c nu/nu mouse assessed as change in globulin level at 10 mg/kg, po administered daily for 7 days; assay type: organism-based; conditions: in vivo, 168 h
[9] = molecular target: Vascular endothelial growth factor receptor 2 (Homo sapiens, UniProt P35968); assay: Inhibition of recombinant human VEGFR2 expressed in HEK293 cells assessed as reduction in VEGFA-induced VEGFR2 autophosphorylation at 1 to 10 nM preincubated for 2 hrs followed by VEGFA-stimulation and measured after 15 mins by Western blot analysis; assay type: cell-based
Procedure, shortened: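 HEK293 transiently transfected with human VEGFR2; 36 h post-transfection serum-starved 12 h, compound or vehicle 2 h, then VEGFA 100 ng/mL for 15 min; lysates blotted for phospho-VEGFR2, normalized to total VEGFR2.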

Homo sapiens [10] = species on record: Homo sapiens; assay: Effect on MAPK phosphorylation in RET deficient human Nthy-ori 3-1 cells at 1 to 100 nM measured after 2 hrs by western blot analysis
BaF3 = assay: Inhibition of NCOA4/RET […] (unknown origin) expressed in mouse BAF3 cells assessed as reduction in RET phosphorylation at Y1062 residue at 0.3 to 30 nM measured after 2 hrs by Western blot analysis; assay type: cell-based; conditions: Homo sapiens
Procedure, shortened: (§2)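 Ba/F3 cells stably expressing long-isoform RET-51 mutants (electroporation), cultured in RPMI/10% FCS without IL-3; RET phosphorylation read by Western blot with anti-phospho-Y905 and anti-phospho-Y1062 antibodies, ECL detection.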

Homo sapiens [11] = species on record: Homo sapiens; assay: Inhibition of CCDC6/RET isoform 9 (unknown origin) expressed in mouse NIH/3T3 cells assessed as reduction in RET phosphorylation at Y905 residue at 1 to 100 nM measured after 2 hrs by Western blot analysis; assay type: cell-based; procedure, shortened: as §1
[12] = Cytotoxicity against RET deficient human Nthy-ori 3-1 cells supplemented with fresh medium containing compound for every 2 to 3 days measured during compound dosing; assay type: cell-based
Procedure, shortened: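 Human RET-negative lines were seeded in six-well plates at 10000 cells/well, in 5% FCS (Nthy-ori-3-1) or 10% FCS (BCPAP, 8505-C, CALU-1, A549, PC-9). Drug or vehicle was added the day after plating, with medium changed every 2–3 days. Cells were counted every 2–3 days. IC50 was fitted from the last day of the growth curves.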

[13] = test system: Proto-oncogene tyrosine-protein kinase receptor Ret (Homo sapiens), P07949 [C634W]; assay: Inhibition of Ret isoform 9 C634W mutant in human TT cells assessed as reduction in SHC phosphorylation at 0.3 to 30 nM measured after 2 hrs by Western blot analysis; assay type: cell-based
[14] = Drug metabolism in BALB/c nu/nu mouse assessed as formation of demethylated metabolite at 10 mg/kg, po measured after 1 to 4 hrs by LC-MS analysis; assay type: ADME, organism-based; conditions: in vivo
[15] = molecular target: Centrosomal protein 43/RET (Homo sapiens) (UniProt P07949+O95684); assay: Inhibition of FGFR1OP/RET isoform 9 (unknown origin) expressed in mouse NIH/3T3 cells assessed as reduction in RET phosphorylation at Y1062 residue at 1 to 100 nM measured after 2 hrs by Western blot analysis; assay type: cell-based; procedure, shortened: as §1
[16] = test system: Proto-oncogene tyrosine-protein kinase receptor Ret (Homo sapiens), P07949 [C634R]; assay: Inhibition of RET […] C634R mutant (unknown origin) expressed in mouse BAF3 cells assessed as reduction in RET phosphorylation at Y905 residue at 0.3 to 30 nM measured after 2 hrs by Western blot analysis; assay type: cell-based; procedure, shortened: as §2

Sequence of Proto-oncogene tyrosine-protein kinase receptor Ret (Homo sapiens), P07949 [C634R] (P07949 whole entry C634R, canonical isoform): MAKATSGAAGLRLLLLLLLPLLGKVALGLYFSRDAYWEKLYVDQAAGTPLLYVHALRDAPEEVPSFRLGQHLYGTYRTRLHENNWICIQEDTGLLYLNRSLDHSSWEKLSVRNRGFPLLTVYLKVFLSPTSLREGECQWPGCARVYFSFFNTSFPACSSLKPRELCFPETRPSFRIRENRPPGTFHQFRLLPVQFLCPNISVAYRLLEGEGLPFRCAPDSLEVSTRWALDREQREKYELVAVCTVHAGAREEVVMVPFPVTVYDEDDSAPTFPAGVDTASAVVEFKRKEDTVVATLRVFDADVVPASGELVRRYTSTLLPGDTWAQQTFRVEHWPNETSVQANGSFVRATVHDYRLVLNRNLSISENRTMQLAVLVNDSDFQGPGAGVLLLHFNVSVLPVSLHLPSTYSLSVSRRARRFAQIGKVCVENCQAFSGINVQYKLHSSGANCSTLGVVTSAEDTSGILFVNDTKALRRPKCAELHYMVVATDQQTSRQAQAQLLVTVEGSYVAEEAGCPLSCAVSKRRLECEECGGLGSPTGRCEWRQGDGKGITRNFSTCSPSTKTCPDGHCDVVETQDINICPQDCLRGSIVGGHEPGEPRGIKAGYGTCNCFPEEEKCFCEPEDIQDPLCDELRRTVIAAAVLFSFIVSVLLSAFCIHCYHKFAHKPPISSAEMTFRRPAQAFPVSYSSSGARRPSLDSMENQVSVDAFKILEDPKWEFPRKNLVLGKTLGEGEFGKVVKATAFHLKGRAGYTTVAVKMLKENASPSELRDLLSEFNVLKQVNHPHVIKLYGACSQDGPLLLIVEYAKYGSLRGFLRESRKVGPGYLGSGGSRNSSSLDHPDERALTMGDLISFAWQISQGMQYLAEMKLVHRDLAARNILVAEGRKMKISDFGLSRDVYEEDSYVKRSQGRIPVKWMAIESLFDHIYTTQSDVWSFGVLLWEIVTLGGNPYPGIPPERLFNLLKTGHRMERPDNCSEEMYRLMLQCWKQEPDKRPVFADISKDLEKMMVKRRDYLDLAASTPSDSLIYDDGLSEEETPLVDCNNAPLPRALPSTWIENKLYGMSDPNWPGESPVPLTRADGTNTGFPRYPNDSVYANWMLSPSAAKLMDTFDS
Sequence of Proto-oncogene tyrosine-protein kinase receptor Ret (Homo sapiens), P07949 [C634W] (P07949 whole entry C634W, canonical isoform): as the sequence (P07949 whole entry C634R, canonical isoform) above, with R634W counted along it
Sequence of Vascular endothelial growth factor receptor 2 (P35968 whole entry): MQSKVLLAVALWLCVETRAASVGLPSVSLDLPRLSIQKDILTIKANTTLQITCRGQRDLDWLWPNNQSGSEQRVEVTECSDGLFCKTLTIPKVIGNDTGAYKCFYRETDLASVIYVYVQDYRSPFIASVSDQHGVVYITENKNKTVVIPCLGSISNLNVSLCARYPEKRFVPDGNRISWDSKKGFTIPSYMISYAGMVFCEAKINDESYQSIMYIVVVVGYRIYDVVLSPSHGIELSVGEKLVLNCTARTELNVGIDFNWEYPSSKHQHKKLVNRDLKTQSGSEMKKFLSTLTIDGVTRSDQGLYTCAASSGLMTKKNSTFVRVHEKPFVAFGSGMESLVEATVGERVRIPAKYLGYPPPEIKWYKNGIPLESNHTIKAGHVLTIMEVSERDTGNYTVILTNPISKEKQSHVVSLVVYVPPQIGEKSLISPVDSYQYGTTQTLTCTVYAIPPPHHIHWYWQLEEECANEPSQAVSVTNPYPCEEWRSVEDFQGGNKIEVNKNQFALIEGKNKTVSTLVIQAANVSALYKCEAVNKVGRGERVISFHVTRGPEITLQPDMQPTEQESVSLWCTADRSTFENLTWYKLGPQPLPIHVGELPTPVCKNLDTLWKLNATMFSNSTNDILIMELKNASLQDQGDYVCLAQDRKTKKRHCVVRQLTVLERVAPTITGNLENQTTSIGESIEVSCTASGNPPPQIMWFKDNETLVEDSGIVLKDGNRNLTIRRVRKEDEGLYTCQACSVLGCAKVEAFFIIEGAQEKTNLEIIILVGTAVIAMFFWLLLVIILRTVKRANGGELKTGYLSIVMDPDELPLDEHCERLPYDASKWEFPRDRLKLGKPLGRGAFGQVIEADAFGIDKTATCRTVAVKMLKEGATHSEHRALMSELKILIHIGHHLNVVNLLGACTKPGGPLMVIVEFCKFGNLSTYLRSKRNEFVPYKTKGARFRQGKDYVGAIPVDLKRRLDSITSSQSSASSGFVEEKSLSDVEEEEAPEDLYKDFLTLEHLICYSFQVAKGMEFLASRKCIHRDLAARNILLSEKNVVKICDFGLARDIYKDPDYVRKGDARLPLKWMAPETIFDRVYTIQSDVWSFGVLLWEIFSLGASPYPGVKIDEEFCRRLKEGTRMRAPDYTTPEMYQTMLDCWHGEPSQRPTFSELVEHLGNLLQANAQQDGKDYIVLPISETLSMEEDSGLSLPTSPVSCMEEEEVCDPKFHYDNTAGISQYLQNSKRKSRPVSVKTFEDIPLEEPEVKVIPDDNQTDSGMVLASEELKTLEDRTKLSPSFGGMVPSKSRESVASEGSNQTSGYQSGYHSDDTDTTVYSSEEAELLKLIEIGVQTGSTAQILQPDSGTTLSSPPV
Sequence of Centrosomal protein 43/RET (Homo sapiens) (O95684 whole entry, looked up, canonical isoform): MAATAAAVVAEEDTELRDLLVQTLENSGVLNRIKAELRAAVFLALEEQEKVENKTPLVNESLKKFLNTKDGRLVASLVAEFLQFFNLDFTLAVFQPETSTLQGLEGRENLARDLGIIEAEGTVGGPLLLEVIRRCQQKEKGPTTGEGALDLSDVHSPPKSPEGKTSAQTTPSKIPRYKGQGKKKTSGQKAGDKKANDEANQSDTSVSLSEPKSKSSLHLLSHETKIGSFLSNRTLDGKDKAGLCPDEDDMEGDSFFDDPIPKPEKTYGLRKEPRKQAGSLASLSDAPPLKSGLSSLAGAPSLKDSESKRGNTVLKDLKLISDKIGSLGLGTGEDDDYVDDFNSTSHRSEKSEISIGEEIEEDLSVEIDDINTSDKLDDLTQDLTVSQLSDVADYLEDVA
Sequence of Centrosomal protein 43/RET (Homo sapiens) (P07949 whole entry, looked up, canonical isoform): as the sequence (P07949 whole entry C634R, canonical isoform) above, with R634C counted along it
Sequence of Proto-oncogene tyrosine-protein kinase receptor Ret (Homo sapiens), P07949 [M918T] (P07949 whole entry M918T, canonical isoform): as the sequence (P07949 whole entry C634R, canonical isoform) above, with R634C, M918T counted along it
Sequence of GTPase HRas (Homo sapiens), P01112 [G12V] (P01112 whole entry G12V): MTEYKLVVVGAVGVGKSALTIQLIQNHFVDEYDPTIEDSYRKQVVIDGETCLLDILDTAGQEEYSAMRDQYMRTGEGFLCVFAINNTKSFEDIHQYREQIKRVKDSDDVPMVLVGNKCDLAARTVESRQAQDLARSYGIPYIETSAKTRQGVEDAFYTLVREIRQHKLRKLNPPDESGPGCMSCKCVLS
Sequence of MAP kinase-interacting serine/threonine-protein kinase 2 (Homo sapiens) (Q9HBH9 whole entry, looked up, the tested form may be a part): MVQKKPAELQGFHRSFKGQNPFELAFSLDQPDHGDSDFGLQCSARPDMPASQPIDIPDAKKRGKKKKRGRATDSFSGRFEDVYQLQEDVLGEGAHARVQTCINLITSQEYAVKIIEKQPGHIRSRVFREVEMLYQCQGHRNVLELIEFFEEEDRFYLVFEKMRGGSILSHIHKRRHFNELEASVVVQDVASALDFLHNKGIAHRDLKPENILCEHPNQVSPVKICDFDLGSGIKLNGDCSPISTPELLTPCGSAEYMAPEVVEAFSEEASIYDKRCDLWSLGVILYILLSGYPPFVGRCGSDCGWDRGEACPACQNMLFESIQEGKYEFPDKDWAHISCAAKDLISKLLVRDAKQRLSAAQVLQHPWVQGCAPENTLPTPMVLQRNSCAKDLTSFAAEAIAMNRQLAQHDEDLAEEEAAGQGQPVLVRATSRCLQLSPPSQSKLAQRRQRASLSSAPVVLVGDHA

CC(C)(C)c1cc(NC(=O)Cc2ccc(-n3cnc4cc(-c5ccc(S(C)(=O)=O)cc5)ccc43)cc2)no1
Activity [1]: > 90% | inhibition [2]: inactive | inhibition [3]: Active | inhibition [4]: Active | inhibition (Mus musculus [5]): Active | inhibition (Mus musculus [6]): Active | inhibition [7]: Active | Activity [8]: Non-Toxic | inhibition [9]: Active | Activity (Homo sapiens [10]): inactive | inhibition (BaF3): Active | inhibition (Homo sapiens [11]): Active | pIC50 [12]: < 7.00 | inhibition [13]: Active | Drug metabolism [14]: Metabolite_Notdetected | inhibition [15]: Active | inhibition [16]: Active
